According to ChEMBL document CHEMBL1781879, “Synthesis and biological characterization of arylomycin B antibiotics” (2011):
≈ marks a conversion by molar mass, not a printed value.

Key:
Lactococcus lactis = experiment: Antibacterial activity against 1 x 10^7 CFU/mL Lactococcus lactis ATCC 19257 in trypticase soy yeast broth after 24 hrs by CLSI broth microdilution method; assay type: functional; conditions: ATCC 19257, 24 h
Summary of the method: (§1)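 CLSI broth microdilution. Bacteria from solid media were suspended in the test broth at 1×10^7 cfu/ml, and 5 μl was added to 100 μl medium containing compound. Media were cation-adjusted Mueller Hinton II (R. opacus, S. epidermidis), Todd Hewitt (S. pyogenes, S. pneumoniae) and Trypticase Soy Yeast broth (L. lactis). MIC was the lowest concentration inhibiting visible growth, from at least three independent experiments.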

Streptococcus agalactiae = experiment: Antibacterial activity against 1 x 10^7 CFU/mL Streptococcus agalactiae COH1 after 24 hrs by CLSI broth microdilution method; assay type: functional; conditions: COH1, 24 h
Summary of the method: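 Streptococcus agalactiae tested by CLSI broth microdilution in both cation-adjusted Mueller Hinton II and Todd Hewitt broth. Inoculum was a suspension from solid media at 1×10^7 cfu/ml, with 5 μl added to 100 μl medium containing compound. MIC was the lowest concentration inhibiting visible growth, from at least three independent experiments.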

Pseudomonas aeruginosa = experiment: Antibacterial activity against 1 x 10^7 CFU/mL Pseudomonas aeruginosa PAO1 PAS2008 harboring LepB P84L mutant in cation-adjusted Mueller Hinton 2 broth after 24 hrs by CLSI broth microdilution method; assay type: functional; conditions: PAO1 PAS2008, 24 h
Summary of the method: (§2)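 CLSI broth microdilution in cation-adjusted Mueller Hinton II broth. Inoculum made by suspending organisms grown on solid media in the same broth and diluting to 1×10^7 CFU/ml; 5 μl added to 100 μl medium containing graded compound concentrations. MIC is the lowest concentration preventing visible growth, from at least three independent experiments.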

[1] = tested on: Corynebacterium glutamicum; experiment: Antibacterial activity against 1 x 10^7 CFU/mL Corynebacterium glutamicum ATCC 44475 in cation-adjusted Mueller Hinton 2 broth after 24 hrs by CLSI broth microdilution method; assay type: functional; conditions: ATCC 44475, 24 h; summary of the method: as §2
Brevibacillus brevis = experiment: Antibacterial activity against 1 x 10^6 CFU/mL Brevibacillus brevis ATCC 8246 in cation-adjusted Mueller Hinton 2 broth after 24 hrs by CLSI broth microdilution method; assay type: functional; conditions: ATCC 8246, 24 h
Summary of the method: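 Brevibacillus brevis: 10⁶ cfu inoculated into 1 ml cultures in cation-adjusted Mueller Hinton II broth with compound and 1% DMSO final. Parallel tubes used 0.8% nutrient broth with 0.5% NaCl or without NaCl. Cultures shaken at 28 °C for 24 h. MIC was the lowest concentration inhibiting visible growth.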

[2] = Antibacterial activity against 1 x 10^7 CFU/mL Staphylococcus aureus NCTC 8325 PAS8001 harboring SpsB P29S mutant in cation-adjusted Mueller Hinton 2 broth after 24 hrs by CLSI broth microdilution method; assay type: functional, Staphylococcus aureus subsp. aureus NCTC 8325; conditions: PAS8001, 24 h; summary of the method: as §2
Streptococcus pneumoniae = experiment: Antibacterial activity against 1 x 10^7 CFU/mL Streptococcus pneumoniae R800 in Todd Hewitt broth after 24 hrs by CLSI broth microdilution method; assay type: functional; conditions: R800, 24 h; summary of the method: as §1
Rhodococcus opacus = experiment: Antibacterial activity against 1 x 10^7 CFU/mL Rhodococcus opacus DSM 1069 in cation-adjusted Mueller Hinton 2 broth after 24 hrs by CLSI broth microdilution method; assay type: functional; conditions: DSM 1069, 24 h; summary of the method: as §1
[3] = Antibacterial activity against 1 x 10^7 CFU/mL Staphylococcus epidermidis RP62A PAS9002 harboring Sps1B-S31P mutant in cation-adjusted Mueller Hinton 2 broth after 24 hrs by CLSI broth microdilution method; assay type: functional; conditions: PAS9002, 24 h; summary of the method: as §2
Prescottella equi = experiment: Antibacterial activity against 1 x 10^7 CFU/mL Rhodococcus equi ATCC 6939 in cation-adjusted Mueller Hinton 2 broth after 24 hrs by CLSI broth microdilution method; assay type: functional; conditions: Rhodococcus (subgen. Prescottella) equi, ATCC 6939, 24 h; summary of the method: as §2
[4] = Antibacterial activity against 1 x 10^7 CFU/mL Escherichia coli MG1655 PAS0260 harboring LepB P84L mutant in cation-adjusted Mueller Hinton 2 broth after 24 hrs by CLSI broth microdilution method; assay type: functional, Escherichia coli str. K-12 substr. MG1655; conditions: PAS0260, 24 h; summary of the method: as §2
Streptococcus pyogenes = experiment: Antibacterial activity against 1 x 10^7 CFU/mL Streptococcus pyogenes M1-5448 in Todd Hewitt broth after 24 hrs by CLSI broth microdilution method; assay type: functional; conditions: M1-5448, 24 h; summary of the method: as §1
[5] = tested on: Staphylococcus epidermidis; experiment: Antibacterial activity against 1 x 10^7 CFU/mL wild-type Staphylococcus epidermidis RP62A in cation-adjusted Mueller Hinton 2 broth after 24 hrs by CLSI broth microdilution method; assay type: functional; summary of the method: as §1

## CCCCCCCCCCCCCCCC(=O)N(C)[C@H](CO)C(=O)N[C@H](C)C(=O)NCC(=O)N(C)[C@@H]1C(=O)N[C@@H](C)C(=O)N[C@H](C(=O)O)Cc2cc(c(O)c([N+](=O)[O-])c2)-c2cc1ccc2O
Lactococcus lactis
  MIC: 32 µg/mL (≈ 34.6 µM)
Streptococcus agalactiae
  MIC: 8 µg/mL (≈ 8.64 µM)
Pseudomonas aeruginosa
  MIC: 4 µg/mL (≈ 4.32 µM)
[1]
  MIC: 2 µg/mL (≈ 2.16 µM)
Brevibacillus brevis
  MIC: > 64 µg/mL
[2]
  MIC: 4 µg/mL (≈ 4.32 µM)
Streptococcus pneumoniae
  MIC: 16 µg/mL (≈ 17.3 µM)
Rhodococcus opacus
  MIC: 4 µg/mL (≈ 4.32 µM)
[3]
  MIC: 8 µg/mL (≈ 8.64 µM)
Prescottella equi
  MIC: 32 µg/mL (≈ 34.6 µM)
[4]
  MIC: 2 µg/mL (≈ 2.16 µM)
Streptococcus pyogenes
  MIC: 4 µg/mL (≈ 4.32 µM)
[5]
  MIC: 0.25 µg/mL (≈ 0.27 µM)

## CCCCCCCCCCCCCCCC(=O)N(C)[C@H](CO)C(=O)N[C@H](C)C(=O)NCC(=O)N(C)[C@@H]1C(=O)N[C@@H](C)C(=O)N[C@H](C(=O)O)Cc2cc(N)c(O)c(c2)-c2cc1ccc2O
Pseudomonas aeruginosa
  MIC: 32 µg/mL (≈ 35.7 µM)
Brevibacillus brevis
  MIC: > 64 µg/mL
[2]
  MIC: 64 µg/mL (≈ 71.4 µM)
[4]
  MIC: 16 µg/mL (≈ 17.9 µM)
[5]
  MIC: 8 µg/mL (≈ 8.93 µM)

## CCCCCCCCCCCCCCCC(=O)N(C)[C@H](CO)C(=O)N[C@H](C)C(=O)NCC(=O)N(C)[C@@H]1C(=O)N[C@@H](C)C(=O)N[C@H](C(=O)O)Cc2ccc(O)c(c2)-c2cc1ccc2O [ARYLOMYCIN C16]
Lactococcus lactis
  MIC: 16 µg/mL (≈ 18.2 µM)
Streptococcus agalactiae
  MIC: > 128 µg/mL
Pseudomonas aeruginosa
  MIC: 4 µg/mL (≈ 4.54 µM)
[1]
  MIC: 2 µg/mL (≈ 2.27 µM)
Brevibacillus brevis
  MIC: > 64 µg/mL
[2]
  MIC: 4 µg/mL (≈ 4.54 µM)
Streptococcus pneumoniae
  MIC: 8 µg/mL (≈ 9.08 µM)
Rhodococcus opacus
  MIC: 1 µg/mL (≈ 1.13 µM)
[3]
  MIC: 8 µg/mL (≈ 9.08 µM)
Prescottella equi
  MIC: 16 µg/mL (≈ 18.2 µM)
[4]
  MIC: 2 µg/mL (≈ 2.27 µM)
Streptococcus pyogenes
  MIC: 8 µg/mL (≈ 9.08 µM)
[5]
  MIC: 0.25 µg/mL (≈ 0.284 µM)
